Laboratory results taken from ChEMBL document CHEMBL1123422, “1-Ethyl-7-[3-[(ethylamino)methyl]-1-pyrrolidinyl]-6,8-difluoro-1,4- dihydro-4-oxo-3-quinoline-carboxylic acid. New quinolone antibacterial with potent gram-positive activity” (1986).
In brackets after ≈: the same amount, converted by molar mass.

Tests used:
Pseudomonas aeruginosa = assay: Compound was tested for inhibition of the gram-negative organism Pseudomonas aeruginosa UI-18; format: functional
Summary of the method: (§1)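 MICs read in standard microdilution (microtitration) format against a panel of 10 bacterial organisms; values in µg/mL.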

Mus musculus [1] = assay: Compound was evaluated for protective dose against the […] UC-76 lethal infection following po administration in mouse; format: functional; conditions: read-out: PD50
Summary of the method: (§2)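 Acute lethal systemic infection in female Charles River CD-1 mice (18–22 g), challenged intraperitoneally with an estimated 100 median lethal dose in 5% hog gastric mucin. Single doses in a twofold rising series were given with the challenge, sc as aqueous solution or po by gavage in 5% gum acacia. PD50 (mg/kg) was estimated by log probit from survival of eight mice per dose.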

Staphylococcus aureus [2] = assay: Compound was tested for inhibition of the […] organism […] UC-76.; format: functional; summary of the method: as §1
Klebsiella pneumoniae = assay: Compound was tested for inhibition of the gram-negative organism Klebsiella pneumoniae MGH-2; format: functional; summary of the method: as §1
Mus musculus [3] = assay: Compound was evaluated for protective dose against the […] UC-76 lethal infection following sc administration in mouse; format: functional; conditions: read-out: PD50; summary of the method: as §2
Escherichia coli [4] = assay: Compound was tested for inhibition of the gram-negative organism Escherichia coli H560; format: functional; summary of the method: as §1
Mus musculus [5] = assay: Compound was evaluated for protective dose against the Escherichia coli vogel lethal infection following peroral administration in mouse; format: functional; conditions: po, read-out: PD50; summary of the method: as §2
[6] = biological target: DNA gyrase (Escherichia coli) (UniProt P0AES6+P0AES4); assay: Inhibition of DNA gyrase of Escherichia coli H560 cells
Summary of the method: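 DNA gyrase purified from Escherichia coli H560 cells. Cleavage assay: drug-gyrase-DNA complex denatured, converting closed circular DNA to linear DNA. Linear DNA resolved by gel electrophoresis and stained with ethidium bromide. Value is the minimum drug concentration (µg/mL) giving linear DNA at an intensity relative to oxolinic acid at 10 µg/mL. Aqueous drug stocks made up in 0.1 N NaOH or KOH.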

Enterobacter cloacae = assay: Compound was tested for inhibition of the gram-negative organism […] HA 2646; format: functional
Streptococcus pneumoniae = assay: Compound was tested for inhibition of the […] organism Streptococcus pneumoniae SV-1; format: functional; summary of the method: as §1
Providencia rettgeri = assay: Compound was tested for inhibition of the gram-negative organism Providencia rettgeri H1771; format: functional; summary of the method: as §1
Staphylococcus aureus [7] = assay: Compound was tested for inhibition of the […] organism […] H228.; format: functional; summary of the method: as §1
Streptococcus pyogenes = assay: Compound was tested for inhibition of the […] organism Streptococcus pyogenes C203.; format: functional; summary of the method: as §1
Mus musculus [8] = assay: Compound was evaluated for protective dose against the Escherichia coli vogel lethal infection following sc administration in mouse; format: functional; conditions: read-out: PD50; summary of the method: as §2
Enterococcus faecalis = assay: Compound was tested for inhibition of the […] organism Streptococcus faecalis MGH-2; format: functional; summary of the method: as §1
Escherichia coli [9] = assay: Compound was tested for inhibition of the gram-negative organism Escherichia coli vogel; format: functional; summary of the method: as §1
Mus musculus [10] = assay: Compound was evaluated for protective dose against the Streptococcus pneumoniae SV-1 lethal infection following po administration; format: functional; conditions: read-out: PD50
Summary of the method: (§3)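 Female Charles River CD-1 mice (18–22 g) were challenged intraperitoneally with an estimated 100 median lethal dose in tryptic soy broth. Single doses, in a twofold rising series, were given at the same time as challenge: subcutaneously as aqueous solution, or orally by gavage in 5% gum acacia. Survival in groups of eight mice per dose gave PD50 (mg/kg) by log probit.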

Mus musculus [11] = assay: Compound was evaluated for protective dose against Streptococcus pneumoniae SV-1 lethal infection following sc administration; format: functional; conditions: read-out: PD50; summary of the method: as §3

Structure (SMILES) | MIC (Pseudomonas aeruginosa) | ED50 (Mus musculus [1]) | MIC (Staphylococcus aureus [2]) | MIC (Klebsiella pneumoniae) | ED50 (Mus musculus [3]) | MIC (Escherichia coli [4]) | ED50 (Mus musculus [5]) | Min concentration [6] | MIC (Enterobacter cloacae) | MIC (Streptococcus pneumoniae) | MIC (Providencia rettgeri) | MIC (Staphylococcus aureus [7]) | MIC (Streptococcus pyogenes) | ED50 (Mus musculus [8]) | MIC (Enterococcus faecalis) | MIC (Escherichia coli [9]) | ED50 (Mus musculus [10]) | ED50 (Mus musculus [11])
CCn1cc(C(=O)O)c(=O)c2cc(F)c(N3CCC(CN)C3)cc21 (stereo not given) | 1.6 µg/mL (≈ 4.8 µM) | > 50 mg/kg | 0.05 µg/mL (≈ 0.15 µM) | 3.1 µg/mL (≈ 9.3 µM) | 6 mg/kg | 0.4 µg/mL (≈ 1.2 µM) | > 100 mg/kg | 3 µg/mL | 1.6 µg/mL (≈ 4.8 µM) | 0.2 µg/mL (≈ 0.6 µM) | 6.3 µg/mL (≈ 18.9 µM) | 1.6 µg/mL (≈ 4.8 µM) | 0.2 µg/mL (≈ 0.6 µM) | 25 mg/kg | 0.8 µg/mL (≈ 2.4 µM) | 0.8 µg/mL (≈ 2.4 µM) |  | 
CCn1cc(C(=O)O)c(=O)c2cc(F)c(N3CCC(CNC)C3)cc21 (stereo not given) | 1.6 µg/mL (≈ 4.61 µM) | > 50 mg/kg | 0.013 µg/mL (≈ 0.0374 µM) | 1.6 µg/mL (≈ 4.61 µM) | 8 mg/kg | 0.2 µg/mL (≈ 0.576 µM) | > 100 mg/kg |  | 1.6 µg/mL (≈ 4.61 µM) | 0.2 µg/mL (≈ 0.576 µM) | 6.3 µg/mL (≈ 18.1 µM) | 0.8 µg/mL (≈ 2.3 µM) | 0.1 µg/mL (≈ 0.288 µM) | 18 mg/kg | 1.6 µg/mL (≈ 4.61 µM) | 0.2 µg/mL (≈ 0.576 µM) | > 100 mg/kg | > 25 mg/kg
CCn1cc(C(=O)O)c(=O)c2cc(F)c(N3CCC(CN)C3)c(F)c21 (stereo not given) | 0.8 µg/mL (≈ 2.28 µM) |  | 0.1 µg/mL (≈ 0.285 µM) | 0.4 µg/mL (≈ 1.14 µM) |  | 0.1 µg/mL (≈ 0.285 µM) | 90 mg/kg | 0.5 µg/mL | 0.2 µg/mL (≈ 0.569 µM) | 0.2 µg/mL (≈ 0.569 µM) | 0.4 µg/mL (≈ 1.14 µM) | 0.1 µg/mL (≈ 0.285 µM) | 0.1 µg/mL (≈ 0.285 µM) | 1.2 mg/kg | 0.1 µg/mL (≈ 0.285 µM) | 0.1 µg/mL (≈ 0.285 µM) | 100 mg/kg | 5 mg/kg
CCNCC1CCN(c2cc3c(cc2F)c(=O)c(C(=O)O)cn3CC)C1 (stereo not given) | 1.6 µg/mL (≈ 4.43 µM) | 35 mg/kg | 0.05 µg/mL (≈ 0.138 µM) | 0.4 µg/mL (≈ 1.11 µM) | 3 mg/kg | 0.1 µg/mL (≈ 0.277 µM) | > 100 mg/kg | 2.5 µg/mL | 0.2 µg/mL (≈ 0.553 µM) | 0.2 µg/mL (≈ 0.553 µM) | 1.6 µg/mL (≈ 4.43 µM) | 0.2 µg/mL (≈ 0.553 µM) | 0.1 µg/mL (≈ 0.277 µM) | 15 mg/kg | 0.2 µg/mL (≈ 0.553 µM) | 0.1 µg/mL (≈ 0.277 µM) |  | 
CCn1cc(C(=O)O)c(=O)c2cc(F)c(N3CCC(CNC)C3)c(F)c21 (stereo not given) | 1.6 µg/mL (≈ 4.38 µM) |  | 0.1 µg/mL (≈ 0.274 µM) | 0.8 µg/mL (≈ 2.19 µM) |  | 0.2 µg/mL (≈ 0.547 µM) | 6.9 mg/kg | 0.5 µg/mL | 0.4 µg/mL (≈ 1.09 µM) | 0.1 µg/mL (≈ 0.274 µM) | 0.8 µg/mL (≈ 2.19 µM) | 0.2 µg/mL (≈ 0.547 µM) | 0.1 µg/mL (≈ 0.274 µM) | 1.9 mg/kg | 0.1 µg/mL (≈ 0.274 µM) | 0.4 µg/mL (≈ 1.09 µM) | 37 mg/kg | 11 mg/kg
CNn1cc(C(=O)O)c(=O)c2cc(F)c(N3CCN(C)CC3)cc21 [AMIFLOXACIN] | 0.8 µg/mL (≈ 2.39 µM) |  | 0.4 µg/mL (≈ 1.2 µM) | 0.2 µg/mL (≈ 0.598 µM) |  | 0.025 µg/mL (≈ 0.0748 µM) | 4.5 mg/kg |  |  | 12.5 µg/mL (≈ 37.4 µM) | 0.2 µg/mL (≈ 0.598 µM) | 1.6 µg/mL (≈ 4.79 µM) | 12.5 µg/mL (≈ 37.4 µM) | 1 mg/kg | 3.1 µg/mL (≈ 9.27 µM) | 0.1 µg/mL (≈ 0.299 µM) | > 100 mg/kg | > 25 mg/kg
O=C(O)c1cn(C2CC2)c2cc(N3CCNCC3)c(F)cc2c1=O [CIPROFLOXACIN] | 0.4 µg/mL (≈ 1.21 µM) | 9.5 mg/kg | 0.2 µg/mL (≈ 0.604 µM) | 0.1 µg/mL (≈ 0.302 µM) | 3 mg/kg | 0.025 µg/mL (≈ 0.0754 µM) | 1.2 mg/kg | 0.5 µg/mL |  |  | 0.1 µg/mL (≈ 0.302 µM) | 3.1 µg/mL (≈ 9.36 µM) | 0.8 µg/mL (≈ 2.41 µM) | 0.25 mg/kg | 0.8 µg/mL (≈ 2.41 µM) |  | > 100 mg/kg | 18 mg/kg
